Screen size: about 360,000 compounds; about 890 (0.25%) were called active.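 How the source made its calls: active means inhibition at 20 µM, scaled per plate between control wells, above about 37% (limit read from the data); inactive means the rest.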 For the sample, actives were picked, then their nearest neighbours and some compounds at random.
The compounds below were run against Tyrosine-protein phosphatase non-receptor type 5 (Homo sapiens) (UniProt P54829) (assay: inhibition of human PTPN5 enzyme activity – biochemical, fluorescence intensity, uHTS, primary screen (AID 588621;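 further: 0% = DMSO with enzyme and substrate and 100% = substrate only without enzyme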)). Settings: recombinant STEP, OMFP fluorogenic substrate, at 20 µM, active compounds read high.
Chain of Tyrosine-protein phosphatase non-receptor type 5 (Homo sapiens) (P54829 whole entry, looked up): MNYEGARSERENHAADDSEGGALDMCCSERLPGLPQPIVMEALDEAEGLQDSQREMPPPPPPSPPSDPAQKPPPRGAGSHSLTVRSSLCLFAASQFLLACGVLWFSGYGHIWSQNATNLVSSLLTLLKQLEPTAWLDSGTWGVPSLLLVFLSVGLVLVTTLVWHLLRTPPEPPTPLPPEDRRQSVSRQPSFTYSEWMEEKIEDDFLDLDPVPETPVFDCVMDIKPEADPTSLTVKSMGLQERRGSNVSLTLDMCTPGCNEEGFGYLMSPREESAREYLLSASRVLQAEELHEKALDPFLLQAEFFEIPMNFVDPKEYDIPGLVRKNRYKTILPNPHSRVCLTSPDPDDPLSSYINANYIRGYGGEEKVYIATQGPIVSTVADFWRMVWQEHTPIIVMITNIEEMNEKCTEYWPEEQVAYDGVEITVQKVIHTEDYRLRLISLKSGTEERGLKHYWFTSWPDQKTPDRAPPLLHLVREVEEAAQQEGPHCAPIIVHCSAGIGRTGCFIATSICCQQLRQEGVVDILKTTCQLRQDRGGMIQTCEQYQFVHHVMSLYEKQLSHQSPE
How it was run: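 Test system: STEP tyrosine phosphatase / Reagent: OMFP at 25 µM / Doses: 20 µM, 1% DMSO / Read-out: percent inhibition scaled to no-enzyme and uninhibited-enzyme controls, plate-pattern corrected / Detection: FITC-channel fluorescence of OMFP product / Medium: Bis-Tris buffer pH 6.0, 2.5 mM DTT, 0.005% Tween 20 / Schedule: 20 min at room temperature, dark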

SMILES | inhibition
Cc1ccc(C(C)(C)C)c(OCCCCN2CCCC2)c1 | -0.8% (inactive)
COCc1c(C(=O)N/N=C/C2CC=CCC2)nnn1-c1nonc1N (stereo not drawn) | 44.4% (active)
O=C1CCC(CCC(=O)N2CCCC(C(=O)c3ccc(Cl)cc3)C2)=NN1 (stereo not drawn) | -3.2% (inactive)
O=C(CCc1ccccc1)Nc1ccc(NC(=O)C2CC2)nc1 | -2.6% (inactive)
O=C(N/N=C/c1cccc(Br)c1)c1ccc(N2CCCC2=O)cc1 | 94.9% (active)
CN1CCN(C(=O)c2ccccc2NC(=O)COc2ccccc2Cl)CC1 | -2.4% (inactive)
COc1ccc(CCNc2cc(C)nc3c(-c4ccc(Cl)cc4)c(C)nn23)cc1OC | -0.7% (inactive)
Cc1ccc(-c2nnc(-c3ccc(NC(=O)c4cccs4)cc3)o2)cc1 | 54.4% (active)
CN(C(=O)COC(=O)Cc1ccccc1[N+](=O)[O-])C1CCS(=O)(=O)C1 (stereo not drawn) | -3.3% (inactive)
COC(=O)c1cc2occc2n1Cc1nc(-c2ccccc2C)oc1C | -0.6% (inactive)
Cc1ccc(F)cc1NC(=O)N1CCCN(c2ccc(C(F)(F)F)cn2)CC1 | -0.3% (inactive)
Cc1cc(OC(=O)c2ccccc2)c([N+](=O)[O-])c(=O)[nH]1 | -3.5% (inactive)
O=C(NCc1ccco1)C1CCCN(S(=O)(=O)c2cnc[nH]2)C1 (stereo not drawn) | -0.7% (inactive)
COc1ccc(Cc2cc(-c3ccc(F)cc3)n[nH]c2=O)cc1 | 1.1% (inactive)
Cc1cc(F)ccc1S(=O)(=O)Nc1ccc(C(=O)N(C)Cc2ccco2)cc1 | 2.5% (inactive)
CCNC(=O)C1CCCN(C(=O)c2cc(F)ccc2C)CC1 (stereo not drawn) | 1% (inactive)
CC(C)(C)NC(=O)CSC(=Nc1ccccc1F)NC#N | -0.7% (inactive)
Nc1ccccc1/C=N\N=C/c1ccccc1N | -2.4% (inactive)
CCc1ccc(NC(=O)CS(=O)CC(=O)N2CCN(c3ccccc3F)CC2)cc1 (stereo not drawn) | 2.2% (inactive)
Cc1ccc(S(=O)(=O)N2CCN(C(=O)CCC(=O)NC3CCCc4ccccc43)CC2)cc1 (stereo not drawn) | -4.5% (inactive)
C[C@H]1CN([C@@H](C)CO)C(=O)Cc2cc(NS(C)(=O)=O)ccc2O[C@@H]1CN(C)CC1CC1 | 1.2% (inactive)
CCCCC(=O)Nc1nc(C)c(-c2csc(Nc3ccc(Cl)cc3)n2)s1 | -1.7% (inactive)
Cc1cccc(OCC(=O)NCCNC(=O)c2cccnc2)c1 | 0.6% (inactive)
Cc1ccc(NC(=O)COc2ccc(/C=N\NC(=O)c3cccnc3)cc2)cc1C | 93% (active)
O=C(N/N=C/c1coc2ccccc2c1=O)c1cc2ccccc2o1 | 43.4% (active)
O=C(COC(=O)COc1cccc(F)c1)NCC1CCCCC1 | -3.8% (inactive)

SMILES | inhibition
O=C(COC(=O)/C=C/c1ccc(Br)o1)Nc1cccc(S(=O)(=O)N2CCOCC2)c1 | 2.1% (inactive)
COCCNC(=O)Nc1ccc2nc(-c3ccco3)c(-c3ccco3)nc2c1 | 60.1% (active)
COc1ccc2[nH]c(=O)c(-c3noc(-c4ccc(F)cc4)n3)cc2c1 | 95.7% (active)
COc1ccc(-c2cc(C(F)(F)F)nc(S(C)(=O)=O)n2)cc1OC | 0.2% (inactive)
O=C(COC(=O)c1cc([N+](=O)[O-])ccc1NCc1ccccc1)NC1CCCCC1 | 0.9% (inactive)
Cc1ccc(-n2c(C)cc(/C=C(\C#N)C(=O)NCC3CCCO3)c2C)cc1 (stereo not drawn) | 0.4% (inactive)
Cc1csc2nc(COC(=O)c3cccc(N(C)C)c3)cc(=O)n12 | -2.7% (inactive)
CCc1cc(-c2nnn(CCC3COCCO3)c2CC)ccc1-c1cn(Cc2ccc3ccccc3c2)nn1 (stereo not drawn) | 2.9% (inactive)
Cc1ccc(CNC(=O)CSc2nnc3c(n2)[nH]c2ccc(F)cc23)cc1 | 96.1% (active)
N#Cc1ccccc1-n1c(N)c(C(=O)N2CCCC2)sc1=S | 7.5% (inactive)
COCCN(C(=S)Nc1ccccc1OC)C1CCN(C(C)C)CC1 | 44.6% (active)
CCOC(=O)C/C(C)=N\Nc1ccc([N+](=O)[O-])cc1[N+](=O)[O-] | 2.8% (inactive)
CCOC(=O)C1CCN(c2c(Nc3cc(C)cc(C)c3)c(=O)c2=O)CC1 | -2.8% (inactive)
O=C(Nc1cccnc1)c1ccc(Cl)cc1[N+](=O)[O-] | 0.9% (inactive)
O=C(NCc1ccco1)C1CCCN(S(=O)(=O)c2ccccc2)C1 (stereo not drawn) | 2.1% (inactive)
COCc1c(C(=O)N/N=C(\C)c2ccncc2)nnn1-c1nonc1N | -0.3% (inactive)
Cn1c(Cc2csc(N)n2)nnc1SC/C=C/c1ccccc1 | -1.7% (inactive)
COc1ccc(S(=O)(=O)NC(C)C(=O)NCc2ccncc2)cc1Cl (stereo not drawn) | -1.3% (inactive)
C=CCO/N=C(\C)c1c(O)c(C)c(-c2ccccc2)n(-c2ccccc2)c1=O | 6.7% (inactive)
CN(C)c1ccc(CNC23CN4CN(CN(C4)C2)C3)cc1 | -4.8% (inactive)
CCCc1nc(-c2cc3cc(C)ccc3[nH]c2=O)no1 | 3.2% (inactive)
CN(C(=O)COC(=O)c1cc(-c2ccco2)nc2ccccc12)C1CCS(=O)(=O)C1 (stereo not drawn) | 64.5% (active)
COCCCNC(=O)[C@H]1N2C(=O)c3ccccc3C2SC1(C)C (stereo partly drawn) | 0.9% (inactive)
C[C@H](CO)N1C[C@H](C)[C@H](CN(C)C(=O)c2ccncc2)OCc2ccccc2-c2c(n(C)c3ccccc23)C1=O | 1.4% (inactive)
CCOc1ccc(C(CC(=O)O)n2cnnn2)cc1OC (stereo not drawn) | -2.9% (inactive)
O=C(OCC(=O)N1CCN(C(=O)c2ccco2)CC1)c1ccccc1Cc1ccccc1 | -3.5% (inactive)

SMILES | inhibition
O=C(OCC(=O)N1CCCC1)c1ccc(Cl)nc1 | -2.6% (inactive)
CCOC(=O)C1=C(O)/C(=C/c2ccc(OCC(=O)Nc3ccc(C)cc3)cc2)N=C1C | 14.9% (inactive)
CC1=CC(C)(C)NC(=S)N1c1ccccc1 | -2.2% (inactive)
Cc1ccc(S(=O)(=O)c2c[nH]c3ccc(Cl)cc3c2=O)cc1 | 37.4% (active)
Cc1ccc(NC2=C(Cl)C(=O)OC2OC(=O)c2ccccc2C)cc1 (stereo not drawn) | -1.2% (inactive)
CCOc1ccc(NC(=O)c2ccc(NC(=O)CN3C(=O)C(=O)N(CC(C)C)C3=O)cc2)cc1 | -3.1% (inactive)
Cc1ccc(SCC2=NNC(=O)C2)cc1 | 0.5% (inactive)
CCCC(=O)N1CCC1(C)C(=O)NCc1ccc(C(C)C)cc1 (stereo not drawn) | 1.5% (inactive)
O=C(O)c1ccc(NS(=O)(=O)c2cccc3nsnc23)cc1 | 1.7% (inactive)
CCc1cccc(C)c1N(C(=O)Cn1c(CO)nc2ccccc21)C(C)COC (stereo not drawn) | -4.3% (inactive)
CC(=O)c1ccc(NC(=O)CSC(=S)N2CCCC2)cc1 | 0.8% (inactive)
O=C(COC(=O)Cc1ccc(Br)cc1)Nc1c(F)c(F)c(F)c(F)c1F | -0.2% (inactive)
CCc1nc2oc3ccccc3c(=O)c2c(=O)n1Cc1ccc(OC)cc1 | 0.4% (inactive)
COc1cccc(/C=N/NC(=O)c2[nH]nc3c2CCc2ccccc2-3)c1O | 80% (active)
Cc1nc2ccc(NC(=S)N3CCC(C)CC3)cc2nc1C | 2.1% (inactive)
COC(=O)Cn1cnc2scc(-c3ccc(C)c(C)c3)c2c1=O | 1.3% (inactive)
Cc1ccc2nc(-c3ccc(NC(=O)c4cccnc4)cc3)oc2c1 | 0.4% (inactive)
CCCCSCCCNC(=O)C1CCC(CNS(=O)(=O)c2ccc(NC(C)=O)cc2)CC1 (stereo not drawn) | 1% (inactive)
Cc1ccc(S(=O)(=O)NN=C2CC(C)(C)CC(=O)C2(C)C)cc1 | -2.2% (inactive)
O=C(/C=C/Nc1ccc(S(=O)(=O)Nc2cnc3ccccc3n2)cc1)c1cccnc1 | 5.4% (inactive)
COc1cccc(-c2cnc(C(O)c3ccccc3OC)[nH]2)c1 (stereo not drawn) | -2.4% (inactive)
COc1cccc(/C=C/C(=O)OCC(=O)N2CCCc3ccccc32)c1 | -1.7% (inactive)
CCOCCCNc1c(CC)c(C)c(C#N)c2nc3ccccc3n12 | -1% (inactive)
C=CC1=C(C(=O)O)N2C(=O)[C@@H](NC(=O)/C(=N/OCC(=O)O)c3csc(N)n3)[C@H]2SC1 | 97.4% (active)
CCCC1C(=O)N2C(N(C)C)=Nc3ccc(C)cc3N2C1=O (stereo not drawn) | -0.2% (inactive)
O=S1(=O)CSCS(=O)(=O)C1 | 2.4% (inactive)
